From PubChem
Sampled rows, rich in hits. Any-hit rate of the full collection: about 2.9%.
SENP1 FRET inh: blocks the human SENP1 SUMO protease catalytic domain; recombinant SENP1 catalytic domain, CyPet-SUMO1-YPet FRET cleavage; inhibition, % at 10 µM; 360,000 compounds, 0.21% hits;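 active means inhibition at least 30% at 10 µM, raw YFP signal under a set limit, fluorescence ratio 0.5 to 1.5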;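 further: 0% = enzyme with DMSO and 100% = no enzyme wells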
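Assay system: hSENP1 catalytic domain, recombinant. Amount: SENP1 enzyme, 20 pM final. Schedule: 50 min reaction, RT, dark. Technique: FRET, CFP and YFP emission. Control set: no-enzyme wells low, DMSO-plus-enzyme wells high control.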
HSP90 refold inh: inhibitors of HSP90 luciferase refolding in rabbit reticulocyte lysate; inhibition, % at 5.6 µM; luciferase refolding luminescence, 3 h; AID 1789; 290,000 compounds, 0.91% hits;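 active means inhibition above the screen-wide mean plus 3 SD, computed separately per campaign, cut at about 16% in these data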;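 further: 0% = DMSO wells and 100% = 60 µM geldanamycin wells; inhibitors lower the luminescence because luciferase stays unfolded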
SENP7 block: SENP7 protease inhibition; recombinant SENP7, Z-RLRGG-aminoluciferin luminescence, 40 min; AID 434973; Q9BQF6; 330,000 compounds, 1.5% hits; inhibition, % at 5 µM;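 active means inhibition above about 50% at the single test dose, limit read from the data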;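 further: plate controls were DMSO with enzyme for no effect and no enzyme buffer wells for full effect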
SENP8 block-1: inhibitors of human SENP8 protease; purified SENP8, Z-RLRGG-aminoluciferin cleavage, luminescence; inhibition, % at 10 µM; 330,000 compounds, 1.2% hits; AID 2540; in the data active means inhibition above about 50%
Target sequence (Q96LD8 whole entry, looked up): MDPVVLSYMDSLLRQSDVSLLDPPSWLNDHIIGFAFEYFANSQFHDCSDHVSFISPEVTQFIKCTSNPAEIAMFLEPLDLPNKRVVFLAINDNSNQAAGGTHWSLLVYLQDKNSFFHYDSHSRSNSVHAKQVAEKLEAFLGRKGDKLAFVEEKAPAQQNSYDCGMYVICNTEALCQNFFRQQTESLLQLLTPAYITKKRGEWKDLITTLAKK
SENP8 block-2: inhibitors of human SENP8 protease. 360,000 compounds, 0.64% hits. inhibition, % at 20 µM. recombinant SENP8, Nedd8 substrate fluorescence; in the data active means inhibition mostly above about 40%, no sharp cut-off; inactive means mostly below about 27%
SENP6 block: blocks the human protease SENP6. Q9GZR1. Recombinant SENP6 catalytic domain, aminoluciferin luminescence. inhibition, % at 10 µM. 330,000 compounds, 1.8% hits. AID 2599;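 active means inhibition above about 50% at the single tested dose, limit read from the data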;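 further: plate controls were DMSO wells with enzyme for no effect and DMSO wells lacking enzyme for full effect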
SENP8 confirm: confirmation of human SENP8 protease inhibitors; shares compounds with SENP7 block; Recombinant SENP8, Z-RLRGG-aminoluciferin luminescence, 60 min; inhibition, % at 12.5 µM; 6,200 compounds, 40% hits;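 active means mean inhibition across replicates above about 50%, limit read from the data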
SENP6 conf: human SENP6 inhibition, confirmed. shares compounds with SENP7 block. recombinant SENP6, Z-RLRGG-aminoluciferin luminescence. inhibition, % at 12.5 µM. 6,200 compounds, 58% hits
SENP7 conf: human SENP7 inhibition, confirmed; AID 488917; recombinant SENP7, Z-RLRGG-aminoluciferin luminescence, 40 min; 6,200 compounds, 69% hits; shares compounds with SENP7 block; inhibition, % at 12.5 µM
Casp3 select: caspase-3 inhibition (SENP selectivity assay) | shares compounds with SENP7 block | purified caspase-3, Z-DEVD-aminoluciferin luminescence, 60 min | inhibition, % at 12.5 µM | 6,200 compounds, 60% hits | AID 488918;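 active means mean inhibition above about 50%, limit read from the data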;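 further: plate controls were enzyme with DMSO for no effect and wells without caspase-3 for full effect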
Target sequence (P42574 28-227 limits assumed): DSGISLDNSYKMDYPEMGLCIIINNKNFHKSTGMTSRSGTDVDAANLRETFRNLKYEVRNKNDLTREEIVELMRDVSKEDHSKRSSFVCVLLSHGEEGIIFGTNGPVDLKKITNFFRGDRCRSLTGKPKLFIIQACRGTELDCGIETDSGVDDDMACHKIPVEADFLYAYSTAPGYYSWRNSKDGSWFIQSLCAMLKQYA
SENP luc ctr: interferes with luciferase luminescence in SENP counter-screen. shares compounds with SENP7 block. Pre-incubated SENP8/Z-RLRGG-aminoluciferin, luciferase luminescence interference. inhibition, % at 12.5 µM. 6,200 compounds, 39% hits;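 active means mean inhibition above about 50% when retested at one dose, limit read from the data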;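 further: plate controls were DMSO wells with completed reaction for no effect and substrate without enzyme for full effect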
* hit, by the source's call; i = inactive; x = no result given.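 How the source made its calls, unless noted: active means mean inhibition above about 50% in the one-dose retest (limit read from the data); inactive means the rest.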

SMILES | SENP1 FRET inh | HSP90 refold inh | SENP7 block | SENP8 block-1 | SENP8 block-2 | SENP6 block | SENP8 confirm | SENP6 conf | SENP7 conf | Casp3 select | SENP luc ctr
Oc1ccc(/C=N/Nc2ncc(Br)cn2)c(O)c1 | 1 | 4 | 72* | 58* | 9 | 86* | 73* | 73* | 90* | 70* | 75*
CCOC(=O)CCN(Cc1sccc1C)S(=O)(=O)c1ccc(F)cc1 | 2 | 6 | 5 | -3 | 7 | -21 | x | x | x | x | x
Cc1ccc(C(=O)Cc2cc3ccccc3oc2=O)c(C)c1 | -1 | 7 | 9 | -16 | 15 | 9 | x | x | x | x | x
O=C(COC(=O)c1ccc(O)cc1)Nc1ccccc1[N+](=O)[O-] | 1 | 0 | 8 | 37 | 22 | 57* | 46 | 39 | 70* | 52* | 42
O=[N+]([O-])c1ccc(Nc2cccc3c2[nH]c2c(-c4ccccc4)nccc23)c([N+](=O)[O-])c1 | -3 | x | x | x | -18 | x | x | x | x | x | x
CCC(C)(C)c1ccc2c(c1)C(=O)c1ccccc1C2=O | 1 | -4 | 77* | 79* | 14 | 93* | 10 | 84* | 86* | 96* | 80*
O=c1[nH]c(-c2ccccn2)nc2ccccc12 | 2 | -4 | 5 | 2 | 0 | -5 | x | x | x | x | x
CC(=C/c1ccco1)/C=N/N1CCN(c2ccccc2)CC1 | -2 | -1 | 95* | 92* | 13 | 97* | 3 | 54* | 34 | 68* | 16
O=[N+]([O-])c1c(NCCCO)cc(Sc2nc3ccccc3s2)c2nonc12 | -13 | -2 | 80* | 91* | 26 | 82* | 7 | 13 | 0 | -3 | 0
Cc1ccc2nc(/C(C#N)=C/c3ccc(O)c(O)c3)[nH]c2c1 | -37 | -2 | 8 | 17 | -163 | 65* | 54* | 48 | 72* | 30 | 9
Cc1cc(NC(=O)CN2C(=O)/C(=C/c3ccc(C(C)C)cc3)SC2=S)no1 | -1 | x | x | x | 37 | x | x | x | x | x | x
N/C(=N\OC(=O)c1cccc(F)c1)c1ccccc1 | 1 | -2 | 95* | 77* | 13 | 91* | 83* | 85* | 97* | 92* | 78*
Clc1ccc(-c2cn3cc(Br)ccc3n2)cc1Cl | 1 | -1 | 28 | 59* | -13 | 63* | -11 | 23 | -11 | 28 | -16
O=C(Nc1ccc(-c2nc3ccccc3o2)cc1)C1CCCO1 (stereo not given) | -3 | 6 | 91* | 80* | -292 | 94* | 91* | 92* | 100* | 93* | 48
CC1(C(=O)NCc2ccc3c(c2)OCO3)CCN1C(=O)CC1CCCC1 (stereo not given) | 1 | x | x | x | 9 | x | x | x | x | x | x
O=C(Nc1cccc2nsnc12)c1ccc(F)cc1 | -27 | 0 | 30 | -8 | -410 | 9 | x | x | x | x | x
COc1ccc(/C=C2\CCC(C3CCCC3)C2=O)cc1 (stereo not given) | 3 | -4 | 90* | 77* | 13 | 54* | 45 | 49 | 50 | 69* | 11
COc1ccc(C(=O)Nc2ccc(N3CCCC3)cc2)cc1Br | -3 | 12 | 1 | 60* | 28 | 64* | 1 | 20 | 14 | 48 | 12
c1csc(-c2nc(N3CCCCC3)no2)c1 | 0 | 4 | 61* | 53* | -289 | 66* | -18 | 43 | 84* | 52* | 4
Cc1oc2c(CN3CCC(C)CC3)c(O)ccc2c(=O)c1-c1ccccc1 | 1 | -1 | -7 | 0 | -271 | -22 | x | x | x | x | x
